Consider 8 compounds from ChEMBL document CHEMBL1137591, “Identification of a potent and stable antiproliferative agent by the prodrug formation of a thiolate histone deacetylase inhibitor” (Bioorg Med Chem Lett, 2007).

One data set has as its system NCI-H460. Kind of data set: Inhibition of NCI-H460 cell proliferation (mean). The data set is classed as functional, cell-based. Particulars: Homo sapiens. A digest of the protocol: (§1)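 Cells were seeded at 1500 per well and held 24 h at 37 °C. They were then exposed for 48 h to a range of compound concentrations in RPMI-1640 with 10% FBS at 37 °C and 5% CO2. Staining used 0.5 mg/mL methylene blue for 30 min at room temperature. Dye was dissolved in 3% aqueous HCl and absorbance read at 660 nm. EC50 values are means of at least two experiments.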

In another data set the test system is MDA-MB-231. Description: Inhibition of MDA-MB-231 cell proliferation (mean of two experiments). The data set is classed as functional, cell-based, Homo sapiens. The procedure, abridged:
as §1

The next data set has as its system Malme-3M. Kind of data set: Inhibition of MALME-3M cell proliferation (mean). The class given is functional, cell-based. Particulars: Homo sapiens. A digest of the protocol: as §1
For another data set, the system named is A498. Description: Inhibition of A498 cell proliferation (mean). The data set is classed as functional, cell-based. The conditions noted are these: Homo sapiens. A digest of the protocol:
as §1

The subject of the next data set is PC-3. Description: Inhibition of PC-3 cell proliferation (mean). Particulars: Homo sapiens. The class given is functional, cell-based. A digest of the protocol:
as §1

The test system of the next data set is T47D. Description: Inhibition of T-47D cell proliferation (mean of two experiments). The data set is classed as functional, cell-based. The conditions noted are these: Homo sapiens. The procedure, abridged: as §1
The subject of a further data set is DLD-1. Description: Inhibition of DLD-1 cell proliferation (mean). The data set is classed as functional, cell-based. Particulars: Homo sapiens. A digest of the protocol: as §1
A further data set relates to HCT-116. Description: Inhibition of HCT116 cell proliferation (mean). The data set is classed as functional, cell-based. Particulars: Homo sapiens. A digest of the protocol: as §1
Data set [1] in a line: Stability (mean % remaining) in human plasma after incubation at 37 °C for 4h. The data set is classed as ADME, cell-free. Particulars: read-out: %R. A digest of the protocol:
(§2)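 Compounds were incubated in human plasma with sampling at 0, 2, 4, 8 and 24 h. The percentage of intact compound remaining was measured at each point. Values are means of at least three experiments.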

Data set [2] can be described thus: Stability (mean % remaining) in human plasma after incubation at 37 °C for 2h. The conditions noted are these: read-out: %R. The class given is ADME, cell-free. A digest of the protocol: as §2
Data set [3] is described as follows: Stability (mean % remaining) in human plasma after incubation at 37 °C for 8h. The class given is ADME, cell-free. The conditions noted are these: read-out: %R. The procedure, abridged: as §2
A short description of data set [4]: Stability (mean % remaining) in human plasma after incubation at 37 °C for 0h. The data set is classed as ADME. Particulars: read-out: %R. A digest of the protocol:
as §2

Data set [5] is described as follows: Stability (mean % remaining) in human plasma after incubation at 37 °C for 24h. The data set is classed as ADME, cell-free. Particulars: read-out: %R. A digest of the protocol: as §2
For another data set, the target named is Histone deacetylase 1 (Homo sapiens, UniProt Q13547). Description: Inhibition of HDAC1.

Structures are written as SMILES.

Histone deacetylase 1, sequence (Q13547 whole entry): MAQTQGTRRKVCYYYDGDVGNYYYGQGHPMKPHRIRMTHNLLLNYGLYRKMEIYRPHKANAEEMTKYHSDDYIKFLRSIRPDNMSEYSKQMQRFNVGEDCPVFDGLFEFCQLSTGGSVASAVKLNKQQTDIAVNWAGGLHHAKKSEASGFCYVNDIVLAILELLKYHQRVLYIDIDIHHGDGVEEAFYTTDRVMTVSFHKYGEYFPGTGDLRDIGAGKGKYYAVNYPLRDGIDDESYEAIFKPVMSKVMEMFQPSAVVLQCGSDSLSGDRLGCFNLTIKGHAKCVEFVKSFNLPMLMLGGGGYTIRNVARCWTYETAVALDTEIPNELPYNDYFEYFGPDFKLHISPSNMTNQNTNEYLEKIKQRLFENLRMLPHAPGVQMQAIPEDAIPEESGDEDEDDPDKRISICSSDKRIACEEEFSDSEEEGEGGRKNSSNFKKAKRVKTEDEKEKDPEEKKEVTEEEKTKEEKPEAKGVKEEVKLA

Consider `COC(C(=O)SCCCCCCC(=O)Nc1nc(-c2ccccc2)cs1)c1ccccc1` (stereo unspecified), for which the EC50 (as a rule, the concentration giving half of the maximal effect) with NCI-H460 is 11 µM; with MDA-MB-231 (Homo sapiens, MDA-MB-231), more than 20 µM.

Consider `CC(C(=O)SCCCCCCC(=O)Nc1nc(-c2ccccc2)cs1)c1ccccc1` (stereo unspecified), for which the concentration for a half-maximal effect (EC50) in the data set with Malme-3M is 33 µM; with NCI-H460 it was 3.2 µM; in the data set on A498, 26 µM; in the data set with PC-3, 37 µM; in the data set on T47D it was more than 100 µM; in the data set with DLD-1, 86 µM. Moreover, the EC50 with MDA-MB-231 (Homo sapiens, MDA-MB-231) was more than 20 µM; with MDA-MB-231 (mda-mb-231), 27 µM; with HCT-116 it was 23 µM.

As for `C[C@@H](Cc1ccccc1)C(=O)SCCCCCCC(=O)Nc1nc(-c2ccccc2)cs1`, the EC50 was found to be 3 µM in the data set on NCI-H460; 4.4 µM in the data set on PC-3; 4 µM in the data set on MDA-MB-231 (Homo sapiens, MDA-MB-231); 0.62 µM in the data set with HCT-116.

Turning to `C[C@H](Cc1ccccc1)C(=O)SCCCCCCC(=O)Nc1nc(-c2ccccc2)cs1`, the concentration for a half-maximal effect (EC50) with NCI-H460 is 3.2 µM; in the data set with PC-3, 9.9 µM; with MDA-MB-231 (Homo sapiens, MDA-MB-231) it was 3.1 µM; in the data set with HCT-116, 0.75 µM.

Consider `CC(C)C(=O)SCCCCCCC(=O)Nc1nc(-c2ccccc2)cs1`, for which the EC50 was found to be 4.3 µM with Malme-3M; 2.1 µM in the data set on NCI-H460; 6.8 µM in the data set with A498; 9.5 µM with PC-3; 8.3 µM with T47D; 2.3 µM in the data set with DLD-1. For the same compound, the concentration for a half-maximal effect (EC50) with MDA-MB-231 (Homo sapiens, MDA-MB-231) stood at 4.4 µM; in the data set on HCT-116, 1.3 µM. The remaining at 4 h in data set [1] worked out at 71%. In [2], the remaining at 2 h was 86%. Also, the remaining at 8 h in data set [3] worked out at 63%. Further, the remaining at 0 h in data set [4] was 100%. In addition, the remaining at 24 h in [5] was found to be 49%.

Consider `CC(Cc1ccccc1)C(=O)SCCCCCCC(=O)Nc1nc(-c2ccccc2)cs1` (stereo unspecified), for which the EC50 in the data set with Malme-3M came out at 3 µM; in the data set with NCI-H460 it was 1.5 µM; in the data set on A498 it was 2.6 µM; in the data set on PC-3, 3.2 µM; in the data set with T47D, 4.3 µM; in the data set with DLD-1, 1.8 µM. Further, the concentration for a half-maximal effect (EC50) in the data set with MDA-MB-231 (Homo sapiens, MDA-MB-231) stood at 1.9 µM; in the data set with HCT-116 it was 1.2 µM. Also, the remaining at 4 h in data set [1] was 99%. For the same compound, the remaining at 2 h in [2] came to 100%. Further, the remaining at 8 h in [3] came to 99%. Moreover, the IC50 (commonly the concentration at which inhibition is half-maximal) at Histone deacetylase 1 is more than 100 µM. Also, the remaining at 0 h in data set [4] worked out at 100%. Besides, the remaining at 24 h in data set [5] was 100%.

In the case of `O=C(CCCCCCS)Nc1nc(-c2ccccc2)cs1`, the midpoint of inhibition on Histone deacetylase 1, the IC50, lay at 0.048 µM. Moreover, the EC50 was 7.6 µM with NCI-H460 and more than 20 µM in the data set with MDA-MB-231 (Homo sapiens, MDA-MB-231).

On to `O=C(CCCCCCSC(=O)C(Cc1ccccc1)Cc1ccccc1)Nc1nc(-c2ccccc2)cs1`, for which the EC50 was more than 20 µM with NCI-H460 and more than 20 µM in the data set with MDA-MB-231 (Homo sapiens, MDA-MB-231).
